Test results reported in ChEMBL document CHEMBL1132421, “N-[2,2-dimethyl-3-(N-(4-cyanobenzoyl)amino)nonanoyl]-L-phenylalanine ethyl ester as a stable ester-type inhibitor of chymotrypsin-like serine proteases: structural requirements for potent inhibition of alpha-chymotrypsin” (J Med Chem, 1999).

Key:
chymotrypsin = experiment: Percentage of intact compound after chymotrypsin cleavage at 37 degree C for 120 min; assay type: ADME; details: read-out: Stability
Outline: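 Inhibitor (5 mM stock, diluted 1:100 by volume) incubated with bovine α-chymotrypsin (625 ng/mL solution) for 120 min at 37 °C. Intact compound and cleaved free acid quantified by reverse-phase HPLC (50–75% acetonitrile in 0.1% TFA over 25 min). Result given as percent intact compound relative to the initial amount.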

Serine protease 1 = target: T1, Serine protease 1 (Bos taurus, UniProt P00760); experiment: Compound was tested by chromogenic assay for the inhibition of serine proteases like Bovine trypsin
T1 sequence (P00760 whole entry): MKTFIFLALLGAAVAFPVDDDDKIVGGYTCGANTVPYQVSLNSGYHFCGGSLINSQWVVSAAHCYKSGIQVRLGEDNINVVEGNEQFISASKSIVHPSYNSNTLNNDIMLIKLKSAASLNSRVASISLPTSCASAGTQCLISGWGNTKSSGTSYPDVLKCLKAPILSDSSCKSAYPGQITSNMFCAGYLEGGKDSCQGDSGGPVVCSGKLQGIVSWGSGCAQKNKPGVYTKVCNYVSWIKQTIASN
Outline: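 Trypsin (1 U/mL; named porcine pancreatic in the methods, bovine in the table footnote) with Bz-L-Arg-pNA (1 mM) in 50 mM HEPES pH 7.4 containing 0.1 mM NaCl, with varied inhibitor concentrations. Incubated 120 min at 37 °C, then A405 read. IC50 from dose-inhibition curves, with leupeptin as control.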

Chymotrypsinogen A [1] = target: T2, Chymotrypsinogen A (Bos taurus, UniProt P00766); experiment: In vitro inhibition of bovine alpha chymotrypsin.
Outline: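 Bovine pancreatic α-chymotrypsin (type I-S, 47 ng/mL) with N-succinyl-Ala-Ala-Pro-Phe-pNA (1.5 mM) in 50 mM HEPES pH 7.4 containing 0.1 mM NaCl, across a range of inhibitor concentrations. Incubated 120 min at 37 °C, then A405 read. IC50 taken from dose-inhibition curves, in triplicate. Chymostatin served as control.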

[2] = target: Chymotrypsin-like elastase family member 1 (Sus scrofa, UniProt P00772); experiment: Compound was tested by chromogenic assay for the inhibition of serine proteases like Porcine Elastase
Chymotrypsin-like elastase family member 1, sequence (P00772 whole entry): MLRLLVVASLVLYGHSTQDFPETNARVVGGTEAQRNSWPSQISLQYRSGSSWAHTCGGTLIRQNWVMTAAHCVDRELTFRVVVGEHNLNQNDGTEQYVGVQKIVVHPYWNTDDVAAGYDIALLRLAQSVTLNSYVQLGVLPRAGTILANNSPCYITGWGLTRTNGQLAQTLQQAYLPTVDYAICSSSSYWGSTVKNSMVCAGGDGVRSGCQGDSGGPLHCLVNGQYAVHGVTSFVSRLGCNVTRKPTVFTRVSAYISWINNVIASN
Outline: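 Purified porcine pancreatic elastase (type III) with chromogenic substrate N-succinyl-Ala-Ala-Ala-pNA in 50 mM HEPES, pH 7.4, with NaCl. Enzyme and substrate were mixed with a range of inhibitor concentrations and held at 37 °C for 120 min. Activity was read as absorbance at 405 nm. IC50 was taken from dose-inhibition curves, with elastatinal as the reference inhibitor.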

Chymase = target: T3, Chymase (Homo sapiens, UniProt P23946); experiment: Compound was tested by chromogenic assay for the inhibition of human Serine protease chymase
T3 sequence (P23946 whole entry): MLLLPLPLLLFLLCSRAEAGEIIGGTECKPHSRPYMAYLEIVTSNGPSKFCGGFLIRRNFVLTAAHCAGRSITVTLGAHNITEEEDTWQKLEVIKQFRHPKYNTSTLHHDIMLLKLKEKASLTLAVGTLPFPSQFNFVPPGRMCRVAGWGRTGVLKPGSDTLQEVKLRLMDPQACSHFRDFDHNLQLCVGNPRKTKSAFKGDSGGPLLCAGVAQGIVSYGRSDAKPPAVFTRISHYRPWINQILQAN

Chymotrypsinogen A [3] = target: T2, Chymotrypsinogen A; experiment: Compound was evaluated for inactivation of bovine alpha-Chymotrypsin Kinetic constant(Ki)
Cathepsin G = target: T4, Cathepsin G (Homo sapiens, UniProt P08311); experiment: Compound was tested by chromogenic assay for the inhibition of serine proteases like Human cathepsin G
T4 sequence (P08311 whole entry): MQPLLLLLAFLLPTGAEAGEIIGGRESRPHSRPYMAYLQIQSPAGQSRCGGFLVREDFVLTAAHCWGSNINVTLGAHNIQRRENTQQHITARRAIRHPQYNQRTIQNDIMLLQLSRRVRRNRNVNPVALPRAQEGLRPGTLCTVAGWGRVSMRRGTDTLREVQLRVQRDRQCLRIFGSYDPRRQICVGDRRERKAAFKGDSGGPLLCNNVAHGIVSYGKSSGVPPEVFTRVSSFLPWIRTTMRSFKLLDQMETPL

Row | remaining at 2 h (chymotrypsin) [%] | IC50 (Serine protease 1) [µM] | IC50 (Chymotrypsinogen A [1]) [µM] | SMILES | IC50 [2] [µM] | also measured
1 | 3 | – | – | CCCCCC(NC(=O)c1ccc(C#N)cc1)C(C)(C)C(=O)N[C@@H](Cc1ccccc1)C(=O)OCC (stereo not given in full) | – | –
2 | 6 | – | – | CCCCCCC(NC(=O)c1ccc(C#N)cc1F)C(C)(C)C(=O)N[C@@H](Cc1ccccc1)C(=O)OCC (stereo not given in full) | – | –
3 | – | 0.3 | 0.0021 | CC(C)(C(=O)OC(=O)C(C)(C)C(CCc1ccccc1)NC(=O)c1ccc(C#N)cc1)C(CCc1ccccc1)NC(=O)c1ccc(C#N)cc1 (stereo not given) | – | –
4 | – | 6.3 | 1 | CCCCCCC(NC(=O)OC(C)(C)C)C(C)(C)C(=O)N[C@@H](Cc1ccccc1)C(=O)OCC (stereo not given in full) | – | –
5 | 91 | – | 3.4 | CCOC(=O)[C@H](Cc1ccccc1)NC(=O)C(C)(C)C(CC)NC(=O)c1ccc(C#N)cc1 (stereo not given in full) | – | –
6 | 11 | – | – | CCCC(NC(=O)c1ccc(C#N)cc1)C(C)(C)C(=O)N[C@@H](Cc1ccccc1)C(=O)OCC (stereo not given in full) | – | –
7 | 41 | – | – | CCOC(=O)[C@H](Cc1ccccc1)NC(=O)C(C)(C)C(CC(C)C)NC(=O)c1ccc(C#N)cc1 (stereo not given in full) | – | –
8 | < 1 | – | – | CCCCCCCC(NC(=O)c1ccc(C#N)cc1)C(C)(C)C(=O)N[C@@H](Cc1ccccc1)C(=O)OCC (stereo not given in full) | – | –
9 | 16 | – | – | CCCCCCCCCCC(NC(=O)c1ccc(C#N)cc1)C(C)(C)C(=O)N[C@@H](Cc1ccccc1)C(=O)OCC (stereo not given in full) | – | –
10 | – | 220 | 4.2 | CCCCCCCCCCCCC(NC(=O)c1ccc(C#N)cc1)C(C)(C)C(=O)N[C@@H](Cc1ccccc1)C(=O)OCC (stereo not given in full) | – | –
11 | – | – | 73 | CCCCCCC(NC(=O)c1ccc(C#N)cc1)C(C)(C)C(=O)N[C@@H](Cc1ccccc1)C(=O)OC(C)(C)C (stereo not given in full) | – | –
12 | 90 | 60 | 2.2 | CCOC(=O)[C@H](Cc1ccccc1)NC(=O)C(C)(C)C(NC(=O)c1ccc(C#N)cc1)C(C)C (stereo not given in full) | – | –
13 | – | – | 230 | CCCCCCC(NC(=O)c1ccc(C#N)cc1)C(C)(C)C(=O)N[C@@H](Cc1ccccc1)C(=O)OCc1ccccc1 (stereo not given in full) | – | –
14 | – | – | 12 | CCCCCCC(NC(=O)c1ccco1)C(C)(C)C(=O)N[C@@H](Cc1ccccc1)C(=O)OCC (stereo not given in full) | – | –
15 | < 1 | 560 | 17 | CCCCCCC(NC(=O)c1ccccc1)C(C)(C)C(=O)N[C@@H](Cc1ccccc1)C(=O)OCC (stereo not given in full) | – | –
16 | – | – | 0.25 | CCOC(=O)[C@H](Cc1ccccc1)NC(=O)C(C)(C)C(CCc1ccccc1)NC(=O)c1ccc(C#N)cc1 (stereo not given in full) | – | –
17 | – | 0.54 | 0.0026 | CCCCCCC(NC(=O)c1ccc(C#N)cc1)C(C)(C)C(=O)N[C@@H](Cc1ccccc1)C(=O)OCC (stereo in doubt; 3) | 0.007 | Ki (Chymotrypsinogen A [3]): 0.0045 µM
18 | – | – | 0.0016 | CCCCCCC(NC(=O)c1ccc(C#N)cc1)C(C)(C)C(=O)N[C@@H](Cc1ccccc1)C(=O)OCC (stereo in doubt; 3-F) | 0.0086 | –
19 | – | – | 0.0051 | CCCCCCC(NC(=O)c1ccc(C#N)cc1)C(C)(C)C(=O)N[C@@H](Cc1ccccc1)C(=O)OCC (stereo in doubt; 3-R) | 0.014 | –

Row | SMILES | remaining at 2 h (chymotrypsin) [%] | IC50 (Serine protease 1) [µM] | IC50 (Chymotrypsinogen A [1]) [µM] | IC50 [2] [µM] | also measured
20 | CCCCC(NC(=O)c1ccc(C#N)cc1)C(C)(C)C(=O)N[C@@H](Cc1ccccc1)C(=O)OCC (stereo not given in full) | – | – | 27 | 710 | IC50 (Chymase): 510 µM
21 | CCCCCCC(NC(=O)c1ccc(C#N)cc1)C(C)(C)C(=O)N[C@@H](Cc1ccccc1)C(=O)OC (stereo not given in full) | 98 | – | 1.1 | 4.2 | Ki (Chymotrypsinogen A [3]): 12 µM; IC50 (Cathepsin G): 1.5 µM
22 | CCCCCCC(NC(=O)c1ccc(C#N)cc1)C(C)(C)C(=O)N[C@@H](Cc1ccccc1)C(=O)OC(C)C (stereo not given in full) | 98 | 6.7 | 0.086 | 0.2 | Ki (Chymotrypsinogen A [3]): 0.07 µM; IC50 (Chymase): 0.15 µM
23 | CCCCCCCCC(NC(=O)c1ccc(C#N)cc1)C(C)(C)C(=O)N[C@@H](Cc1ccccc1)C(=O)OCC (stereo not given in full) | 61 | – | 8.6 | 2.7 | IC50 (Cathepsin G): 6.6 µM
24 | CCCCCCC(NC(=O)c1ccc(C#N)cc1)C(C)(C)C(=O)N[C@@H](Cc1ccccc1)C(=O)OCCC (stereo not given in full) | 97 | 17 | 0.23 | 0.27 | Ki (Chymotrypsinogen A [3]): 0.34 µM
